# Source: PubChem BioAssay
# Compounds with a hit are over-represented: about 1.9% of the library has one in this group of screens.
# CASP6 VEID inh: caspase-6 (human) enzyme inhibition; purified caspase-6, Z-VEID-R110 cleavage fluorescence; inhibition, % at 12.5 µM; 0.53% of 350,000 active;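 active = mean inhibition across replicates at least about 35%, with every replicate also reaching that limit, limit read from the data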;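 also: 0% = median of neutral control wells and 100% = no fluorescence left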
# TDP2 inh: TDP2 (human) inhibition, absorbance primary screen; O95551; AID 720702; inhibition, % at 12.8 µM; 0.34% of 370,000 active; recombinant TDP2, T5PNP hydrolysis, p-nitrophenol absorbance 415 nm;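 active = inhibition above the mean of all tested compounds plus 3 SD, set per campaign, cut at about 25% in these data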;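 also: 0% = DMSO with enzyme and 100% = buffer with substrate but no TDP2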
#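 System: recombinant human TDP2 / Amount: 120 nM TDP2 per well / Also added: 5 mM T5PNP chromogenic substrate / Doses: 12.8 µM single point, 1% DMSO / Incubation: 2 h at 37 °C / Detection: p-Nitrophenol epi absorbance / Evaluation: % inhibition relative to enzyme-containing and enzyme-free wells / Repeats: singlicate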
# UHRF1 MBD2 ctr: human UHRF1 methylated DNA binding inhibitors; inhibition, % at 4.4 µM; UHRF1 binding to methylated oligo, TR-FRET; 0.75% of 370,000 active; Q96T88;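 also: UHRF1 SRA domain binding a hemimethylated CpG hairpin DNA probe; 0% = median of test compound wells and 100% = reference inhibitor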
# MBD2 DNA inh: inhibitors of human MBD2 binding to methylated oligonucleotide. inhibition, % at 4.4 µM. 0.31% of 370,000 active. AID 686964. TR-FRET; in the data active = inhibition above about 13%
# LEDGF integ inh: blocks HIV-1 LEDGF/p75-dependent DNA integration | TR-FRET IN-LEDGF/p75 DNA integration, Eu/Cy5 | inhibition, % at 3.7 µM | 0.64% of 370,000 active | AID 743269;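 active = inhibition above the screen-wide mean plus 3 SD, cut at about 13% in these data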;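 also: signal is the Cy5 over europium emission ratio at 671 and 618 nm; 0% = plate median of compound wells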
# NSD2 HMT inh: NSD2 (human) methyltransferase inhibition; NSD2 peptide methylation, AlphaScreen, 120 min; O96028; 0.54% of 310,000 active; inhibition, % at 12.5 µM; in the data active = inhibition above about 50%
# Target sequence (O96028 whole entry, looked up): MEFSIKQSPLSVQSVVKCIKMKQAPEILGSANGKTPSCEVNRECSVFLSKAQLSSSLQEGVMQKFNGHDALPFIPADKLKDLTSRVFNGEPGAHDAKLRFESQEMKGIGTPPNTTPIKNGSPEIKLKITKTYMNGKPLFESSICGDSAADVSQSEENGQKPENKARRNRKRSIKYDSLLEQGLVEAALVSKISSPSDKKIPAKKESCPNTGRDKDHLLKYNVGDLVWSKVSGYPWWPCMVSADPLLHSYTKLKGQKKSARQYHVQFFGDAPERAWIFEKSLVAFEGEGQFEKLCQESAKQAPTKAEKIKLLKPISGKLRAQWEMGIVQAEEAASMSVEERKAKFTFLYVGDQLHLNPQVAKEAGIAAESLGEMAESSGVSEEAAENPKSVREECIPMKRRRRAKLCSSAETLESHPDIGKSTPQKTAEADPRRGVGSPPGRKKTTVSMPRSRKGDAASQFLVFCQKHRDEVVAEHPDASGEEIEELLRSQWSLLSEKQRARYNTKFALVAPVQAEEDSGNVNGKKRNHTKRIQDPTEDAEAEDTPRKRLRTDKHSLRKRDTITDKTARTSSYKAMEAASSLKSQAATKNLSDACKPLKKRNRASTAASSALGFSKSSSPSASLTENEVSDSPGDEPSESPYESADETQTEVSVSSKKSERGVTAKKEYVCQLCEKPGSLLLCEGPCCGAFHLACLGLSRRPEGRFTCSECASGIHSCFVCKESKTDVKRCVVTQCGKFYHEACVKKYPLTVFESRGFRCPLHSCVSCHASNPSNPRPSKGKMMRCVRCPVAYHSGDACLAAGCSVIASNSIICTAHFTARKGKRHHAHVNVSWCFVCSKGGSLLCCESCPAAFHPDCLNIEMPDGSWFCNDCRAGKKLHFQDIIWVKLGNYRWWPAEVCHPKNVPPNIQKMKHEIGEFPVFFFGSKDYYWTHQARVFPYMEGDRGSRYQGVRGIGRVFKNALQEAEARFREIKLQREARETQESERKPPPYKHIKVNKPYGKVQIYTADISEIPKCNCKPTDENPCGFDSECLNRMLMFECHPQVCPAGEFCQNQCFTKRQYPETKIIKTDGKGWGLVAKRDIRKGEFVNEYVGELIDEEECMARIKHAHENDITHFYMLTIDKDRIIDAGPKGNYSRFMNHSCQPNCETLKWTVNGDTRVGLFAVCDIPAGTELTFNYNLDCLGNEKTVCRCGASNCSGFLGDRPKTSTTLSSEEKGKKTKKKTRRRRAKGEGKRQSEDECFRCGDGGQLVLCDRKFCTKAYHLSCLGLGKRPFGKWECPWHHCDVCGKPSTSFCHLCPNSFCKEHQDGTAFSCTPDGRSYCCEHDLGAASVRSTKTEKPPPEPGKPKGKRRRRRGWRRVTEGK
# UHRF1 ctr MBD2: inhibits human UHRF1 binding to methylated oligonucleotide, MBD2 counter-screen. shares compounds with MBD2 DNA inh. inhibition, % at 4.4 µM. TR-FRET. 25% of 1,000 active;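 also: UHRF1 SRA domain binding a labeled hemimethylated CpG hairpin DNA; 0% = vehicle only and 100% = reference inhibitor with vehicle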
# MBD2 DBD conf: MBD2-DBD methyl-DNA binding inhibition, TR-FRET confirmation; shares compounds with MBD2 DNA inh; TR-FRET MBD2-DBD binding to methylated oligonucleotide; inhibition, % at 4.4 µM; 26% of 1,000 active; AID 720531; in the data active = inhibition above about 14%
# CASP1 counter: blocks human caspase-1 in a selectivity counter-screen | 100 tested, under 10 active | activity change, negative = inhibition, % at 35 µM | purified caspase-1, Z-YVAD-R110 cleavage fluorescence | shares compounds with CASP6 VEID inh | AID 743289;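 active = compounds lowering fluorescence whose fitted half-maximal concentration is no more than twice their top tested dose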
# TDP2 confirm: human TDP2 inhibition, confirmation. shares compounds with TDP2 inh. recombinant human TDP2, absorbance read-out. inhibition, % at 12.8 µM. 22% of 1,100 active. AID 743263; in the data active = inhibition above about 25%;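 also: 0% = vehicle with enzyme and 100% = no enzyme buffer only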
# IN multimer up: activates HIV-1 integrase multimerization in LEDGF counter-screen | 17% of 2,000 active | activation, % at 7.7 µM | TR-FRET HIV-1 integrase multimerization, biochemical | AID 1053131 | shares compounds with LEDGF integ inh; in the data active = activation above about 8.9%
# TRFRET interf: counter-screen for LEDGF/p75 integration inhibitors: TR-FRET optical interference. shares compounds with LEDGF integ inh. TR-FRET optical interference counterscreen, HIV-1 IN multimerization. inhibition, % at 7.7 µM. 2,000 tested, under 10 active. AID 1053135;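 active = inhibition above the mean over all tested compounds plus 3 SD, which no compound reached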;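 also: 0% = integrase with antibodies and DMSO and 100% = antibodies without integrase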
# IN-LEDGF confirm: confirmation of HIV-1 LEDGF/p75-dependent integration inhibitors; shares compounds with LEDGF integ inh; TR-FRET LEDGF/p75-dependent HIV-1 integration, biochemical; inhibition, % at 3.7 µM; 36% of 2,000 active; AID 1053136; in the data active = inhibition above about 14%
# Alpha artifact: counter-screen for NSD2 inhibitors: AlphaScreen artifacts; AC35, µM (series often up to 10 µM), for the others: at the top dose activity change, negative = signal loss; AID 1053174; 9.4% of 1,500 active; AlphaScreen artifact counterscreen, preloaded methylated H4 peptide; shares compounds with NSD2 HMT inh; call rule not given here
# * marks the source's active call; other numbers are inactive results; . = not tested or not shown; + = active, no number. Rule as the data show it, unless noted: active = inhibition above about 21%; inactive = the rest.
SMILES,CASP6 VEID inh,TDP2 inh,UHRF1 MBD2 ctr,MBD2 DNA inh,LEDGF integ inh,NSD2 HMT inh,UHRF1 ctr MBD2,MBD2 DBD conf,IN multimer up,TRFRET interf,IN-LEDGF confirm,Alpha artifact,others
CCN(CC)Cc1cc(O)c(CN(CC)CC)cc1O,19.3,10.0,52.1*,16.6*,64.0*,100.4*,3.3,-1.0,4.3,-21.7,57.0*,0.8%,
CCOC(=O)c1c(C)[nH]c(C(=O)CN2CCN(CC)CC2)c1C,-2.1,10.2,3.3,-1.4,6.0,.,.,.,.,.,.,.,
Cc1cccc2c(N=NC(=O)c3ccc(NS(=O)(=O)c4cccs4)cc3)c(O)[nH]c12,4.7,-1.3,0.2,20.9*,-2.1,63.7*,3.7,3.2,.,.,.,-8.4%,
Cc1ccc(O)c(C(=O)C=Cc2ccccc2)c1,0.3,3.7,-1.5,-0.1,4.4,-2.4,.,.,.,.,.,.,
COc1cccc(NC(=O)C[C@H]2CC[C@H]3[C@H](COc4ccc(NC(=O)C5CC5)cc4C(=O)N3C)O2)c1,0.9,.,.,.,.,.,.,.,.,.,.,.,
O=C(O)c1cc(N2C(=O)C=CC2=O)cc(N2C(=O)C=CC2=O)c1,61.0*,12.9,96.6*,79.8*,61.5*,88.0*,77.2*,39.4*,1.8,-9.1,52.9*,-7.5%,
O=[N+]([O-])c1ccc(CN2CCN(c3ccccc3)CC2)o1,5.9,20.1,-2.5,0.1,-2.1,5.7,.,.,.,.,.,.,
O=c1c(O)cccc2cc(O)c(O)c(O)c12,97.5*,28.5*,93.7*,86.9*,88.3*,127.5*,94.5*,91.0*,.,.,.,1.58µM*,CASP1 counter=-9.7;TDP2 confirm=17.3
COc1ccc(NC(=O)Nc2ccc3c(c2)C(=O)N([C@H](C)CO)C[C@H](C)[C@H](CN(C)Cc2ccc(C(=O)O)cc2)O3)cc1,-1.8,.,.,.,.,.,.,.,.,.,.,.,
O=C(O)CCCN1C(=O)/C(=C/C=C/c2ccco2)SC1=S,81.5*,5.5,98.3*,70.3*,87.2*,110.0*,90.5*,49.0*,12.8*,-64.3,82.8*,-12.7%,
C/C=C/c1ccc([C@H]2[C@H](CO)N(C(C)=O)C23CN(S(C)(=O)=O)C3)cc1,2.6,.,.,.,.,.,.,.,.,.,.,.,
C[C@H](CO)N1C[C@H](C)[C@H](CN(C)C(=O)Nc2ccc(C(F)(F)F)cc2)Oc2c(NS(C)(=O)=O)cccc2C1=O,1.1,.,.,.,.,.,.,.,.,.,.,.,
COc1ccc(OC)c2sc(N3CCN(c4ccccc4)CC3)nc12,.,-12.1,3.2,2.8,0.2,.,.,.,.,.,.,.,
COc1ccc(C(c2c(C)[nH]n(-c3ccccc3)c2=O)c2c(C)[nH]n(-c3ccccc3)c2=O)cc1OC,.,88.0*,20.6,16.4*,26.1*,97.5*,1.5,-0.2,4.4,-15.8,8.1,-6.2%,TDP2 confirm=39.2*
CSCCC(NC(=O)C1CCCC1)c1nnc2ccccn12 (configuration not stated),1.6,13.8,0.7,-2.2,-2.7,-5.7,.,.,.,.,.,.,
O=C(O)c1ccc(-n2cccc2/C=N\NC(=O)c2cc3cc(Br)ccc3o2)cc1,63.9*,0.0,61.6*,32.8*,7.2,57.7*,65.6*,40.8*,.,.,.,-16.7%,
CC(C)CC(=O)Nc1nnc(SCC(=O)NC2CCCC2)s1,-2.6,8.4,1.6,-2.6,-1.7,-4.4,.,.,.,.,.,.,
N#C/C(=C\c1ccc(O)c(O)c1)C(=O)Nc1cccc2ncccc12,58.3*,-9.1,27.6*,20.5*,48.6*,115.0*,13.0,11.2,71.6*,-256.1,84.8*,4.84µM*,
O=C1C(=Cc2ccco2)CCC1=Cc1ccco1,88.1*,11.0,99.8*,102.9*,91.2*,141.4*,96.1*,53.4*,14.4*,-72.8,92.9*,-8.6%,
COc1cc(OC)c(-c2c3cc(O)c(=O)cc-3oc3cc(O)c(O)cc23)cc1OC,64.2*,-5.4,-3.5,15.2*,83.8*,142.7*,-38.2,-10.4,.,.,.,0.854µM*,
C[C@H](CO)N1C[C@H](C)[C@@H](CN(C)C(=O)C2CC2)Oc2ncc(C#Cc3ccccc3)cc2C1=O,-4.9,.,.,.,.,.,.,.,.,.,.,.,
COc1cc(CN2CCN(Cc3ccc(SC)cc3)CC2)cc(OC)c1O,0.0,5.0,3.3,0.9,-0.7,-1.2,.,.,.,.,.,.,
O=C1c2ccccc2C(=O)N1CCc1nc2ccccc2c(=O)n1-c1ccccn1,.,1.4,2.1,2.0,3.9,-0.3,.,.,.,.,.,.,
O=C(O)CC(C(=O)O)N1C(=O)/C(=C/C=C/c2ccco2)SC1=S (configuration not stated),80.6*,10.7,100.0*,108.8*,88.8*,+,92.0*,58.6*,36.6*,-184.5,94.1*,-20.2%,
COc1ccc(NC(=O)Nc2ccc3c(c2)C(=O)N([C@H](C)CO)C[C@H](C)[C@@H](CN(C)S(=O)(=O)c2cccs2)OCCCC[C@@H](C)O3)cc1,-0.8,.,.,.,.,.,.,.,.,.,.,.,
c1coc(-c2nc(-c3ccco3)c(-c3ccco3)nc2-c2ccco2)c1,.,50.0*,95.0*,66.6*,89.7*,149.5*,41.9*,19.6*,8.5,-30.0,82.1*,-5.6%,TDP2 confirm=2.6
COc1ccc(C(=O)OCC(=O)c2ccc(C3CCCCC3)cc2)cc1,.,8.8,0.6,3.5,0.8,-7.3,.,.,.,.,.,.,
CCCCn1c(NC(=O)c2ccccc2)c(C#N)c2nc3ccccc3nc21,.,84.2*,17.9,24.4*,6.4,162.2*,-1.4,16.6*,.,.,.,2.7%,TDP2 confirm=85.2*
CN(Cc1c(O)ccc2c1oc(=O)c1ccccc12)C1CCCCC1,.,-12.3,19.3,20.0*,6.2,74.6*,2.0,9.6,.,.,.,2.0%,
